# Screening results: PubChem BioAssay, several laboratories
# In the library only some 1.7% were active in any assay of this set; here they are far more common.
# Rpn11 block: blocks the human proteasome subunit Rpn11. O00487. human 26S proteasome, Ub4-pepOG fluorescence polarization; 20S core pre-blocked with epoxomicin. inhibition, % at 20 µM. 0.59% of 360,000 active;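 active = inhibition at 20 µM, scaled to each plate's controls, above about 33%, limit read from the data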
# PLC-gamma1 inh: blocks human PLC-gamma1 enzyme activity; P19174; purified PLC-gamma1, fluorogenic substrate, fluorescence; 0.84% of 370,000 active; AID 720700; inhibition, % at 12.2 µM; in the data active = inhibition above about 9.5%
# UCH37 DUB inh: inhibitors of human deubiquitinating enzyme UCH37; Q9Y5K5; purified proteasome/UCH37, Ub-AMC cleavage fluorescence; inhibition, % (test concentration not listed); 0.33% of 330,000 active; AID 588478;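 active = mean inhibition over replicate wells above about 20%, limit read from the data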;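 also: 0% = compound-free wells with enzyme and 100% = wells lacking proteasome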
#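 Test system – human UCH37 enzyme supplied as purified proteasome complex · Incubation – 30 min preincubation with enzyme, 25 min cleavage at room temperature · Detection – AMC fluorescence from Ub-AMC cleavage, excitation 355 nm, emission 460 nm · Benchmarks – no-proteasome wells (full inhibition) and compound-free wells (no inhibition)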
# PLCb3 inh: inhibitors of human phospholipase C beta3 | inhibition, % at 12.2 µM | AID 720704 | 0.18% of 370,000 active | Purified PLC-beta3, fluorogenic substrate, fluorescence; in the data active = inhibition above about 11%;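 also: 0% = median of compound wells on plate and 100% = full blocker control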
# Rpn11 confirm: confirmation of human proteasome Rpn11 inhibitors; 29% of 1,900 active; inhibition, % at 20 µM; purified human 26S proteasome, Ub4-pepOG fluorescence polarization; proteasome pretreated with epoxomicin; shares compounds with Rpn11 block; AID 602318
# MMP-2 inh: blocks human MMP-2, flagging nonselective RPN11 hits. shares compounds with Rpn11 block. 4% of 1,900 active. recombinant MMP-2, FRET peptide cleavage fluorescence. inhibition, % at 20 µM;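 also: human MMP-2 activated beforehand with APMA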
# Thrombin inh: blocks bovine thrombin, flagging nonselective RPN11 hits; 13% of 1,900 active; inhibition, % at 20 µM; bovine thrombin cleavage of Ub4-pepOG, fluorescence polarization; shares compounds with Rpn11 block;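 active = mean inhibition at least 40% at 20 µM, or signal 3 deviations below plate average, so some actives read negative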;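 also: plate controls were thrombin with DMSO for no effect and buffer wells lacking thrombin for full effect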
# Target sequence (P00735 whole entry, looked up): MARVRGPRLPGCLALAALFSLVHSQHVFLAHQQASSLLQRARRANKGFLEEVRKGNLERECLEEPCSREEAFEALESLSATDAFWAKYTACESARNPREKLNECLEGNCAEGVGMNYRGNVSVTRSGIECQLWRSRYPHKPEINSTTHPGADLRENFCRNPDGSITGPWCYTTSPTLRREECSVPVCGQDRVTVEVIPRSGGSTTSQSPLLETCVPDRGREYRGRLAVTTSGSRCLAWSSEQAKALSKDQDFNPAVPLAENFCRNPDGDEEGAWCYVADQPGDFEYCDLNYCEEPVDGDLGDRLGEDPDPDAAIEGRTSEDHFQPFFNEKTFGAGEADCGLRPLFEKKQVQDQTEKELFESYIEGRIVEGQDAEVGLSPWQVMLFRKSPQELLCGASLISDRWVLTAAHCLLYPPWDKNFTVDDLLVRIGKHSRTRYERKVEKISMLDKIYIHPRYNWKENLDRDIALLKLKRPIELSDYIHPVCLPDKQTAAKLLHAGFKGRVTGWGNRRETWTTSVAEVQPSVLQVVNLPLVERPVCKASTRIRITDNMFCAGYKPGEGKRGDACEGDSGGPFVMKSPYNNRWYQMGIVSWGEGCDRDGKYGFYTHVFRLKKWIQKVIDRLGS
# Active calls of the source: *; i = inactive; . = not tested or not shown; + = active, no number. Rule as the data show it, unless noted: active = inhibition above about 40%; inactive = the rest.
SMILES,Rpn11 block,PLC-gamma1 inh,UCH37 DUB inh,PLCb3 inh,Rpn11 confirm,MMP-2 inh,Thrombin inh
CC(=NNC(=S)Nc1cccc(C)c1)c1cccc([N+](=O)[O-])c1,.,.,-1,.,.,.,.
Cc1ccc(Cc2c(-c3ccco3)nc3c4ccccc4ccn23)cc1,44*,-41,.,-60,35,40*,-8
COc1ccc(NCC(=O)Nc2ccc(Br)cc2F)c(OC)c1,40*,-12,3,-27,3,-7,3
O=C(/C=C/c1ccc(F)cc1)Nc1cc(S(=O)(=O)N2CCOCC2)ccc1N1CCOCC1,90*,-1,.,-3,10,8,2
CN(C)S(=O)(=O)c1ccc(C(=O)NCc2nc3ccccc3s2)cc1,34*,-2,3,-10,5,-13,-13
CC1Cc2ccccc2N1C(=O)c1ccc(N2CCCCC2)c([N+](=O)[O-])c1 (stereo not drawn),33*,4,1,3,-3,-3,-1
COc1cc(/C=C2/CCC/C(=C\c3cc(O)c(OC)c(Cl)c3)C2=O)cc(Cl)c1O,64*,-6,5,-3,7,47*,5
CCc1ccc(OCC(=O)Nc2ccc(-c3nc4ccccc4o3)c(O)c2)cc1,128*,-40,-280,-49,-14,-21,-23
O=C(NNS(=O)(=O)c1ccccc1)c1csc(-c2cccnc2)n1,-12,4,2,-7,.,.,.
CCOc1nc2cnccc2n(CC(=O)Nc2ccccc2C(=O)OC)c1=O,70*,-3,-2,-4,3,-5,2
c1cc(C2CCCCC2)ccc1Oc1nc(N2CCOCC2)nc(N2CCOCC2)n1,131*,1,3,1,7,19,-13
CC(C)(C)c1cc(C(=O)NNC(=O)Nc2cccc(Cl)c2)n(Cc2ccccc2)n1,9,5,8,4,.,.,.
CCOC(=O)N(NC(=O)C(O)(C(C)C)C(C)C)c1ccccc1,-4,-1,3,-2,.,.,.
Cc1ccc(-c2cc3c(nn2)-c2ccccc2C3=O)cc1,7,3,7,0,.,.,.
CCC1=NN2C(=N)/C(=C\c3ccc(SCc4ccco4)o3)C(=O)N=C2S1,80*,-49,9,-71,20,10,14
CC(C)c1ccc(N=C2NN=C(c3cccs3)CS2)cc1,80*,-3,2,-14,-1,-1,3
CCOc1cc(/C=C2/SC(=S)N(Cc3ccccc3)C2=O)ccc1O,.,-100,5,-126,.,.,.
CCC(=O)Nc1ccc(C(=O)NN=Cc2cc(Br)c(OC)cc2OC)cc1,.,.,0,.,.,.,.
Nc1c(C(=O)O)sc2nc(-c3ccc(F)cc3)cc(-c3ccccc3)c12,53*,-78,.,-114,6,5,-3
Cc1cc(C)c2c(c1)C(=NNc1ccc(S(N)(=O)=O)cc1[N+](=O)[O-])CCC2,.,.,7,.,.,.,.
COc1cc(OC)c(OC)cc1/C=C1\Oc2cc(OS(C)(=O)=O)ccc2C1=O,97*,-143,.,-207,69*,5,-12
Cc1ccc(C(=NNc2nc3ccccc3s2)C2=C(O)c3ccccc3C2=O)cc1,.,.,5,.,.,.,.
COc1ccc(-c2[nH]c(-c3ccc(SC)cc3)nc2SCC(=O)Nc2nccs2)cc1,71*,-9,.,-21,87*,27,63*
COc1ccc(S(=O)(=O)N2CCN(CCOc3ccccc3Cl)CC2)cc1OC,-6,1,3,-5,.,.,.
CC(=NNC(=O)c1csc(C)c1C)c1ccc(Cl)s1,.,.,2,.,.,.,.
SMILES,Rpn11 block,PLC-gamma1 inh,UCH37 DUB inh,PLCb3 inh,Rpn11 confirm,MMP-2 inh,Thrombin inh
O=C(N/N=C/c1cccc([N+](=O)[O-])c1)c1ccc(Br)cc1,42*,-3,.,-6,17,41*,1
CC(=NNC(=O)CC(C)C)c1ccc(Cl)c(Cl)c1,.,.,1,.,.,.,.
COC(=O)c1cccc(Nc2nc(-c3ccncc3)nc3ccccc23)c1,3,-3,-15,-8,.,.,.
O=C(NC1CCCC1)C(c1ccccn1)N(Cc1ccccc1F)C(=O)c1csnn1 (stereo not drawn),56*,0,6,-3,-22,-21,-27
Cc1ccccc1N1C(=O)C(Cc2ccc(F)cc2)S/C1=C(\C#N)C(N)=O (stereo not drawn),45*,-5,2,-9,6,-12,0
COc1ccc(C(=O)c2c(N)sc3c2CCN(C(=O)OC(C)(C)C)C3)cc1,45*,-15,.,-26,20,17,30
CC(=NNS(=O)(=O)c1ccc(Cl)cc1)c1cccc(NC(=O)c2ccncc2)c1,.,.,4,.,.,.,.
Cc1ccc(Cc2c(-c3cccc(Br)c3)nc3ccc(Cl)cn23)cc1,42*,-7,.,-11,15,24,-1
CC(CC=NNC(=O)COc1cc(Cl)ccc1Cl)c1ccccc1 (stereo not drawn),.,.,2,.,.,.,.
CC(=O)Nc1ccc(SCC(=O)c2cc(C)n(CC(F)(F)F)c2C)cc1,5,4,4,3,.,.,.
CCOc1ccc2nc(SCC(=O)NCc3ccco3)sc2c1,44*,-1,2,-1,-15,8,-9
COc1cc(C=c2sc3nc(-c4ccccc4)c(-c4ccccc4)n3c2=O)cc(OC)c1OC,.,.,6,.,.,.,.
S=C(NCCc1ccccc1)NN=Cc1cccs1,.,.,3,.,.,.,.
CCOC(=O)c1cc2c(c(CSc3nc4ccccc4c(=O)n3Cc3ccco3)c1)OCOC2,52*,.,4,.,12,4,1
Cc1ccc(Cl)cc1NC(=O)c1cnn2c1NC(c1ccco1)CC2C(F)(F)F (stereo not drawn),40*,-1,1,-1,-15,-6,-43
COc1ccc(/C=C2\CCCC3C2=NN(C(=O)CSc2ncn[nH]2)C3c2ccc(OC)cc2)cc1 (stereo not drawn),41*,-51,-25,-64,-16,-28,-14
CCN(CC(=O)Nc1ccc(OC)cc1)C(=O)c1oc2c(Cl)cccc2c1C,3,2,1,-5,.,.,.
C[C@H]1CN(S(=O)(=O)C(C)(C)C)[C@H](CCO)/C1=C\c1ccccc1,-2,1,1,-1,.,.,.
O=C(NN=Cc1cccnc1)c1ccccc1O,.,.,13,.,.,.,.
Cc1cc(C)cc(NS(=O)(=O)c2cnc(Cl)c(Cl)c2)c1,52*,4,5,0,1,-15,10
COc1cc(/C=C(\C#N)C(=O)NCCc2ccccc2)cc(OC)c1O,79*,-25,5,-36,54*,3,52*
CC(NC(=O)C1CCN(C(=O)c2cccs2)CC1)c1ccc(S(N)(=O)=O)cc1 (stereo not drawn),67*,-2,1,-4,63*,-117,-8
Cc1ccc(SCc2cc(=O)n3[nH]c(C)nc3n2)cc1,2,-1,3,-4,.,.,.
Cc1nnsc1C(=O)NC1CCCc2c1cnn2-c1ccc(F)cc1F (stereo not drawn),42*,2,5,-41,12,-48,-3
C=CCc1cccc(C=NNC(=O)CCCNc2ccc(C)cc2)c1O,.,.,2,.,.,.,.
